# Measured values from different studies.
# Each line is one published result; the experiments were not run side by side. pIC50: −log10 of the molar value.
# Read-out: DPPH scavenging
SMILES,technique,measurement,value
O=C(O)c1cc(O)c(O)c(O)c1,absorbance,pIC50,4.44
COc1cc(C=CC(=O)CC(c2ccc([N+](=O)[O-])cc2)n2ccnc2)ccc1O (centres unmarked),,IC50,26.9 µg/mL
COc1cc(C(CC(=O)c2ccc([N+](=O)[O-])cc2)NCCc2ccc(O)c(O)c2)ccc1O (centres unmarked),,IC50,14.6 µg/mL
O=C(Cc1c[nH]c2ccccc12)Nc1ccccc1,,pIC50,5.63
O=C1O[C@H]([C@@H](O)CO)C(O)=C1O,absorbance,pIC50,3.85
Clc1ccc2[nH]c(-c3cccc(OCc4ccccc4)c3)nc2c1,absorbance,pIC50,5.74
Cc1c(C)c2c(c(C)c1O)CC[C@@](C)(CCC[C@H](C)CCC[C@H](C)CCCC(C)C)O2,absorbance,IC50,11.3 µg/mL
COc1cc(C(CC(N)=O)NCCc2ccc(O)c(O)c2)ccc1O (centres unmarked),,IC50,80.2 µg/mL
COc1cc(C=Cc2cc(-c3ccccc3)nc(O)n2)ccc1O,,IC50,24 µg/mL
CCCCOc1ccc(NC(=O)Cc2c[nH]c3ccccc23)cc1,,pIC50,5.62
COc1ccc(-c2nc3cc(Cl)ccc3[nH]2)cc1OCc1ccccc1,absorbance,pIC50,5.56
O=C(Cc1c[nH]c2ccccc12)Nc1ccc(Br)cc1,,pIC50,5.99
O=C(OC[C@H]1O[C@@H](OC(=O)c2cc(O)c(O)c(O)c2)[C@H](OC(=O)c2cc(O)c(O)c(O)c2)[C@@H](OC(=O)c2cc(O)c(O)c(O)c2)[C@@H]1O)c1cc(O)c(O)c(O)c1,absorbance,pIC50,4.93
Cc1ccc(NC(=O)Cc2c[nH]c3ccccc23)c(C)c1,,pIC50,5.57
Cc1cc2nc(-c3ccccc3OCc3ccccc3)[nH]c2cc1C,absorbance,pIC50,5.74
O=C1O[C@H]([C@@H](O)CO)C(O)=C1O,,IC50,4.8 µg/mL
COc1ccc(OC)c(NC(=O)Cc2c[nH]c3ccccc23)c1,,pIC50,5.70
COC(=O)c1cc(O)c(O)c(O)c1,absorbance,pIC50,4.46
COc1ccc(NC(=O)Cc2c[nH]c3ccccc23)cc1,,pIC50,5.98
COc1cc(C(CC(=O)c2ccc(Br)cc2)NCCc2ccc(O)c(O)c2)ccc1O (centres unmarked),,IC50,15.2 µg/mL
